# Bioassay records deposited in PubChem BioAssay by several laboratories.
# In the library only some 4.9% were active in any assay of this set; here they are far more common.
# FLuc inhib CS = inhibits firefly luciferase, flagging false hits in luciferase inhibition screens | ATPLite firefly luciferase biochemical luminescence, 10 min | inhibition, % at 10 µM | 200,000 tested, 1.5% active | AID 1006;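 active = inhibition above about 50% when tested at 10 µM, limit read from the data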
# Target sequence (P08659 whole entry, looked up): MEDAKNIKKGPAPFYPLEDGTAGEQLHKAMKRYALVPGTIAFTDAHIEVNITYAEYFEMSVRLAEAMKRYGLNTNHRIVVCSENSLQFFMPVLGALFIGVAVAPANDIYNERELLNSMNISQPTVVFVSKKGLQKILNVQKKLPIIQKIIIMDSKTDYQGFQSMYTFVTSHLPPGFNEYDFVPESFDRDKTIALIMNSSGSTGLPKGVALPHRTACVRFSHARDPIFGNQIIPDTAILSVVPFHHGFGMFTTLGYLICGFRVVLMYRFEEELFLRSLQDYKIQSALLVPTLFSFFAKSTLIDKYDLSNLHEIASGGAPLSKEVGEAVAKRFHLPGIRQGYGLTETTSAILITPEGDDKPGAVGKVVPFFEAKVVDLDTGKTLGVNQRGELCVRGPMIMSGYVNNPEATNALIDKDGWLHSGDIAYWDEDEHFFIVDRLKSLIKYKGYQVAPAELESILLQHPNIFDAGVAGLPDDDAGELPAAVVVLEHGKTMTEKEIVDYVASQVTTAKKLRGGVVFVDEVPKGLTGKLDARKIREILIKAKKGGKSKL
# STAT1 inh = inhibitors of IFN-gamma induced STAT1 signaling | NIH 3T3 STAT1-luciferase reporter, luminescence | inhibition, % at 5.5 µM | 200,000 tested, 0.35% active | AID 920;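 active = inhibition above a set limit, the mean inhibition across all tested compounds plus 3 SD, cut at about 34% in these data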;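 note: 0% = IFN-gamma with DMSO and 100% = IFN-gamma with 300 µM nifuroxazide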
# STAT3 inh-1 = inhibitors of IL-6 induced STAT3 signaling | inhibition, % at 5.5 µM | U3A cells, IL-6 STAT3-luciferase reporter, luminescence; host cell line lacks STAT1 | 190,000 tested, 0.89% active;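 active = inhibition above the mean inhibition across all screened compounds plus 3 SD, cut at about 44% in these data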;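 note: 0% = DMSO only wells and 100% = 100 µM nifuroxazide control wells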
# STAT1 activator = increases IFN-gamma driven STAT1 reporter signal | NIH 3T3 STAT1-luciferase reporter, luminescence; 100% = IFN-gamma alone, no compound | 200,000 tested, 2.6% active | AID 932 | activation (% of control), % at 5.5 µM;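 active = activation above the screen-wide mean activation plus 3 SD, cut at about 130% in these data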;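 note: raw ratio to IFN-gamma control signal so 100% means no change and 0% no light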
# STAT3 act = increases IL-6 driven STAT3 reporter signal | 190,000 tested, 0.91% active | AID 871 | U3A cells, IL-6 STAT3-luciferase reporter, luminescence; 100% = signal with IL-6 EC80 alone | activation (% of control), % at 5.6 µM;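 active = activation above the screen-wide mean of compound activation plus 3 SD, cut at about 130% in these data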;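 note: 0% = background luminescence of wells with medium and substrate only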
#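 system = STAT3-luciferase reporter U3A cells | reagent = IL-6 stimulus at 33 ng/mL final | timing = 1 h compound pre-exposure, 6 h IL-6 stimulation, 37 °C | measured by = luminescence | evaluation = % activation versus median of IL-6-stimulated wells | control set = IL-6-only wells as 100% reference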
# FLuc act counter = firefly luciferase counter-screen for stimulation assays | P08659 | ATPlite luciferase biochemical, luminescence, 10 min; 0 = ATP-free wells, 1 = DMSO control | activation factor at 10 µM | 200,000 tested, under 10 active | AID 1027;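 active = luciferase activation factor, scaled between plate controls, of at least 2 with compound at 10 µM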
#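 System: cell-free luciferase reagent; medium: PBS as buffer for the ATP substrate; doses: test compounds dosed from 2 mM stocks in 100% DMSO; incubation: 10 min, room temperature; measured by: luminescence from luciferase reaction; read-out: luciferase activation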
# STAT3 inh-2 = confirmation of STAT3 signaling inhibitors; U3A cells, IL-6 STAT3 luciferase reporter, luminescence; cell line lacks STAT1; inhibition, % at 5.7 µM; 1,200 tested, 45% active; AID 1265; shares compounds with STAT3 inh-1;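 active = inhibition above the hit cutoff computed for the primary STAT3 screen, cut at about 44% in these data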;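 note: 0% = IL-6 plus DMSO and 100% = IL-6 plus nifuroxazide control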
# NFkB inh 2 = NF-kappaB inhibition in STAT3 inhibitor counter-screen | inhibition, % at 5.7 µM | 1,200 tested, 36% active | HEK293T NF-kB luciferase reporter, TNF-alpha induced | shares compounds with STAT3 inh-1 | AID 1308;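 active = inhibition above the mean of solvent-only control wells plus 3 SD, cutoff set per campaign, cut at about 13% in these data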;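 note: 0% = TNF-alpha with DMSO and 100% = TNF-alpha with MG high control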
# STAT1 inh 2 = inhibits STAT1, counter-screen to STAT3 inhibitors. shares compounds with STAT3 inh-1. NIH 3T3 STAT1-luciferase reporter, IFN-gamma induced, luminescence. inhibition, % at 5.7 µM. 1,200 tested, 27% active. AID 1317;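 active = inhibition above the mean plus 3 SD of solvent-only control wells, limit set per screening run, cut at about 16% in these data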;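 note: 0% = DMSO with IFN-gamma and 100% = nifuroxazide control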
# Numbers without * were called inactive; · = no result given.
SMILES,FLuc inhib CS,STAT1 inh,STAT3 inh-1,STAT1 activator,STAT3 act,FLuc act counter,others
O=C(Nc1nc2ccccc2[nH]1)c1ccc([N+](=O)[O-])cc1,51.2*,-19.3,55.3*,115.5,55.8,0.5,STAT3 inh-2=16.1;NFkB inh 2=-19.4;STAT1 inh 2=-91.6
COc1cccc(CNC(=O)c2cc3c(C)nc4ccccc4c3o2)c1,-6.5,13.7,45.9*,87.6,67.7,1.1,STAT3 inh-2=23.3;NFkB inh 2=-1.5;STAT1 inh 2=2.4
COc1cc(S(=O)(=O)N2CCN(C(=O)c3ccccc3)CC2)c(OC)cc1Br,-7.2,-2.7,-0.4,102.2,105.5,1.1,
Clc1ccc2[nH]c(-c3ccccc3)cc2c1,0.7,-41.6,8.4,138.0*,98.0,1,
COc1ccc(-c2c(C)n([O-])c3c([n+]2=O)CCCCC3)cc1OC,-10.2,-5.5,7.7,101.9,97.5,1.1,
O=C(COC(=O)CCCN1C(=O)c2ccccc2C1=O)Nc1cc(Cl)cc(Cl)c1,-8.5,-2.0,1.4,101.8,102.1,1.1,
COC(=O)C(NNc1ccccc1)(NC(=O)c1cccc(F)c1)C(F)(F)F (stereo not given),-0.9,5.4,5.6,95.0,100.3,1,
COCCn1c(-c2ccccc2Cl)nc2c(c(=O)c3ccccc3n2C)c1=O,-3.2,5.0,5.4,97.4,93.8,1,
O=c1cc(CSc2nnc(-c3cccs3)n2Cc2ccccc2)nc2sc3ccccc3n12,-3.9,23.1,60.0*,78.8,53.2,1,STAT3 inh-2=57.0*;NFkB inh 2=12.0;STAT1 inh 2=22.7*
O=C(Nc1cccc(C(F)(F)F)c1)C(=O)N1CCCCC1,-2.1,-28.6,5.9,123.5,99.8,1,
CCOC(=O)c1c(C)oc2ccc(OC(=O)c3cccs3)cc12,-8.7,5.2,15.8,95.3,89.2,1.1,
Cc1ccc(NC(=O)Cn2cccc2)c(Br)c1,0.0,-8.9,4.9,108.1,98.0,1,
O=C(Nc1ccc(-c2nc3ccccc3[nH]2)cc1)C1CCCO1 (stereo not given),89.6*,14.1,68.3*,87.1,46.4,0.1,STAT3 inh-2=30.3;NFkB inh 2=-14.2;STAT1 inh 2=-66.2
CCc1ccc(CNC(=O)c2cc3c(C)nc4ccccc4c3o2)cc1,-3.0,17.7,52.5*,84.1,60.5,1,STAT3 inh-2=39.5;NFkB inh 2=4.1;STAT1 inh 2=12.6
Cc1cccc(-c2nc3cc(NC(=O)C4CCCO4)ccc3o2)c1 (stereo not given),83.1*,-33.7,71.7*,130.0*,41.8,0.2,STAT3 inh-2=45.9*;NFkB inh 2=-4.6;STAT1 inh 2=-76.5
CCN(CC)S(=O)(=O)c1ccc(N2CCOCC2)c(NS(=O)(=O)c2cc(C(C)(C)C)ccc2C)c1,-6.8,4.3,-18.6,96.2,113.1,1.1,
CC(C)(C)c1cc(C(=O)N2CCc3ccccc32)ccn1,-5.9,7.2,-2.1,93.4,110.7,1.1,
COc1ccc(NC(=O)Nc2ccc(OC)cc2)cc1,1.7,-16.2,2.2,114.9,101.1,1,
O=C(COc1ccc(Cl)cc1Cl)Nc1ccc(Cl)cn1,85.7*,-42.7,66.2*,141.7*,48.2,0.1,STAT3 inh-2=33.2;NFkB inh 2=-22.5;STAT1 inh 2=-94.5
O=C(CN1C(=O)C(c2ccc(F)cc2)=NC12CCCC2)Nc1ccc(F)cc1,-4.1,22.6,57.6*,78.3,54.2,1,STAT3 inh-2=54.1*;NFkB inh 2=13.8*;STAT1 inh 2=21.7*
CCC(=O)N1CCc2cc(S(=O)(=O)Nc3ccc4c(c3)OCCO4)ccc21,-4.1,21.0,46.6*,80.7,63.8,1,STAT3 inh-2=34.7;NFkB inh 2=-2.1;STAT1 inh 2=12.4
CCc1ccc(OCC(=O)NC(C)C)cc1,0.8,-0.5,4.9,98.5,101.3,1,
O=C(Cn1nnc(-c2ccccc2Cl)n1)N/N=C/c1ccc(-c2cccc(Cl)c2)o1,-7.3,-3.7,11.9,103.4,92.7,1.1,
COc1ccc(/C=N/NC(=O)c2nc(-c3ccccc3)cc(-c3ccccc3)n2)cc1,10.9,-22.2,17.9,120.0,89.8,0.9,
Cc1cccc(Cn2c(C)nc3c(N)c(C)c(C)cc32)c1,-3.3,2.2,-2.5,97.5,103.9,1,
SMILES,FLuc inhib CS,STAT1 inh,STAT3 inh-1,STAT1 activator,STAT3 act,FLuc act counter,others
Cc1cc(C)[n+](C)n1CC(O)Cn1c2ccccc2c2ccccc21 (stereo not given),-11.2,-2.7,3.1,99.4,101.4,1.1,
COc1ccc(-c2csc3ncnc(Oc4cccc5ccc(C)nc45)c23)cc1,-6.9,1.0,-16.3,99.1,109.0,1.1,
COc1ccc(OC)c(N=CC2=C(O)CC(C)(C)CC2=O)c1,-3.5,-2.6,15.8,102.4,89.6,1,
C/C(=N\Nc1ccc(C(=O)O)cc1)c1ccc(-n2ccnc2)cc1,1.1,-43.3,-0.4,138.3*,107.3,1,
c1ccc(-c2cc(-c3nc(-c4cccnc4)no3)c3ccccc3n2)cc1,0.9,·,·,·,·,1,
Cc1ccsc1/C=N/Nc1nc(=O)[nH]nc1C,51.6*,30.4,52.9*,70.9,58.5,0.5,STAT3 inh-2=18.0;NFkB inh 2=-10.2;STAT1 inh 2=-8.3
Cc1ccc(OCCCn2c(=O)sc3ccccc32)cc1,4.7,-3.9,22.5,103.5,83.5,1,
Nc1nc(-c2ccccc2)c(N=Nc2ccc(Cl)cc2)s1,-2.7,17.2,-25.6,84.3,116.9,1,
COc1ccc(S(=O)(=O)N2CCC(C(=O)Nc3ccc(F)cc3)CC2)c2cccnc12,-5.4,9.1,5.8,91.3,99.1,1.1,
CCOC(=O)c1ccccc1NC(=S)N1CCN(C2CCCCC2)CC1,-3.7,1.0,7.3,97.8,100.4,1,
O=C(N/N=C/c1ccc2cccnc2c1)c1ccco1,87.9*,0.1,54.6*,99.1,57.7,0.1,STAT3 inh-2=19.9;NFkB inh 2=-18.4;STAT1 inh 2=-63.2
O=C(c1cc(COc2ccc3ncccc3c2)on1)N1CCCCCC1,1.9,14.1,53.2*,85.4,57.9,1,STAT3 inh-2=59.2*;NFkB inh 2=12.9*;STAT1 inh 2=14.5
COc1ccc(N(C(C)C(=O)N2CCC(Cc3ccccc3)CC2)S(C)(=O)=O)cc1 (stereo not given),-5.6,26.3,50.0*,75.7,58.4,1.1,STAT3 inh-2=45.8*;NFkB inh 2=8.7;STAT1 inh 2=20.5*
CC1CCC2C(=O)N(c3ccccc3OC(=O)c3ccccc3)C(=O)C2C1 (stereo not given),-11.7,5.0,43.9*,95.5,65.5,1.1,STAT3 inh-2=45.0*;NFkB inh 2=1.6;STAT1 inh 2=3.2
O=C(N/N=C/c1nn(-c2ccccc2)cc1-c1ccc(Cl)cc1)c1ccncc1,-0.1,-12.2,13.2,109.7,92.3,1,
COc1ccccc1CNCc1cccc(Oc2ccccc2)c1,-3.2,2.3,7.5,98.1,101.6,1,
Cc1ccc(C(=O)/C=C2\NCC(C)NC2=O)cc1 (stereo not given),68.7*,-11.1,65.1*,110.1,45.7,0.3,STAT3 inh-2=25.0;NFkB inh 2=-6.3;STAT1 inh 2=-85.1
COC(c1ccccc1)c1nnc(CCC(=O)NC2CCCCC2)o1 (stereo not given),-4.9,8.6,5.1,90.4,97.6,1,
